Blank lines part the entries; values can stand above or below the molecule they belong to.
Experiments:
[1] = Oral bioavailability in cynomolgus monkey at 10 mg/kg administered as single dose by LC-MS/MS method; assay type: ADME, organism-based, Macaca fascicularis; conditions: in vivo
How it was run: (§1)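 Male F344 rats (146–185 g) and male cynomolgus monkeys (3.48–4.29 kg), n = 4 each, fasted overnight, received single iv or oral doses of 0.3, 1.0, 3.0 or 10.0 mg/kg. Monkeys had 2-week washouts between doses. Plasma was sampled to 48 h and assayed by LC-MS/MS with deuterated internal standard. Noncompartmental analysis: tmax observed; t1/2 by regression on ≥3 terminal log points; Vss = dose·AUMC/(AUC0–inf)²; Foral = oral/iv AUC0–inf at the same dose.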

[2] = Half life in cynomolgus monkey at 1 mg/kg, iv administered as single dose by LC-MS/MS method; assay type: ADME, organism-based, Macaca fascicularis; parameters: dose 1 mg/kg, route intravenous; conditions: in vivo; how it was run: as §1
[3] = Cmax in cynomolgus monkey at 0.3 mg/kg, po administered as single dose by LC-MS/MS method; assay type: ADME, organism-based, Macaca fascicularis; parameters: dose 0.3 mg/kg, route oral; conditions: in vivo
How it was run: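 Fasted male F344 rats (146–185 g) and cynomolgus monkeys (3.48–4.29 kg), n = 4 each, received a single oral dose; monkeys had 2-week washouts. Plasma sampled up to 48 h, stored at […], assayed by LC-MS/MS with a deuterated internal standard. Cmax taken from observed data by noncompartmental analysis; mean ± S.D. (n = 3 or 4).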

[4] = Tmax in cynomolgus monkey at 3 mg/kg, po administered as single dose by LC-MS/MS method; assay type: ADME, organism-based, Macaca fascicularis; parameters: dose 3 mg/kg, route oral; conditions: in vivo; how it was run: as §1
[5] = AUC (0 to infinity) in cynomolgus monkey at 10 mg/kg, iv administered as single dose by LC-MS/MS method; assay type: ADME, organism-based, Macaca fascicularis; parameters: dose 10 mg/kg, route intravenous, time infinity; conditions: plasma
How it was run: (§2)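 Fasted male F344 rats (146–185 g) or male cynomolgus monkeys (3.48–4.29 kg), n = 4 per dose, given single iv or oral dose of 0.3, 1.0, 3.0 or 10.0 mg/kg; monkeys dosed with 2-week washouts. Blood sampled to 48 h; plasma stored frozen. LC-MS/MS with deuterated internal standard. Noncompartmental analysis: AUClast by trapezoidal rule; AUC0–inf = AUClast + Ctz/terminal rate constant; mean ± S.D.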

[6] = Clearance in F344 rat at 3 mg/kg, iv administered as single dose by LC-MS/MS method; assay type: ADME, organism-based; parameters: dose 3 mg/kg, route intravenous; conditions: in vivo
How it was run: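 Fasted male F344 rats (146–185 g) and male cynomolgus monkeys (3.48–4.29 kg), n = 4 each, received a single iv dose; monkeys had 2-week washouts between doses. Blood was sampled up to 48 h and plasma stored at […]. Plasma parent was quantified by LC-MS/MS with a deuterated internal standard. CL = dose/AUC0–inf by noncompartmental analysis; mean ± S.D.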

[7] = Tmax in cynomolgus monkey at 0.3 mg/kg, po administered as single dose by LC-MS/MS method; assay type: ADME, organism-based, Macaca fascicularis; parameters: dose 0.3 mg/kg, route oral; conditions: in vivo; how it was run: as §1
[8] = Tmax in F344 rat at 3 mg/kg, po administered as single dose by LC-MS/MS method; assay type: ADME, organism-based; parameters: dose 3 mg/kg, route oral; conditions: in vivo; how it was run: as §1
[9] = AUClast in cynomolgus monkey at 10 mg/kg, iv administered as single dose by LC-MS/MS method; assay type: ADME, organism-based, Macaca fascicularis; parameters: time 0 - last, dose 10 mg/kg, route intravenous; conditions: plasma; how it was run: as §2
[10] = AUC (0 to infinity) in F344 rat at 1 mg/kg, iv administered as single dose by LC-MS/MS method; assay type: ADME, organism-based; parameters: time infinity, dose 1 mg/kg, route intravenous; conditions: plasma; how it was run: as §2
[11] = AUClast in cynomolgus monkey at 3 mg/kg, po administered as single dose by LC-MS/MS method; assay type: ADME, organism-based, Macaca fascicularis; parameters: time 0 - last, dose 3 mg/kg, route oral; conditions: plasma; how it was run: as §2
[12] = AUClast in F344 rat at 10 mg/kg, po administered as single dose by LC-MS/MS method; assay type: ADME, organism-based; parameters: time 0 - last, dose 10 mg/kg, route oral; conditions: plasma; how it was run: as §2
[13] = AUClast in F344 rat at 0.3 mg/kg, po administered as single dose by LC-MS/MS method; assay type: ADME, organism-based; parameters: time 0 - last, dose 0.3 mg/kg, route oral; conditions: plasma; how it was run: as §2
[14] = Half life in F344 rat at 0.3 mg/kg, po administered as single dose by LC-MS/MS method; assay type: ADME, organism-based; parameters: dose 0.3 mg/kg, route oral; conditions: in vivo
[15] = Drug excretion in F344 rat expired air at 1 mg/kg, iv administered as single dose after 0 to 48 hrs by scintillation counting method; assay type: ADME, organism-based; parameters: dose 1 mg/kg, route intravenous; conditions: in vivo
How it was run: (§3)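 Fasted F344 rats (152–156 g iv via tail vein; 154–159 g oral; n = 4) received [14C]-labelled drug at 1 mg/kg (41.9 µCi/kg). Animals were kept in metabolic cages; urine and feces were collected to 168 h, and expired CO2 was trapped in 2-aminoethanol/2-methoxyethanol (1:1) to 48 h. Samples were counted by liquid scintillation (feces homogenized). Results are % of dose, mean ± S.D.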

[16] = Drug excretion in F344 rat feces at 1 mg/kg, iv administered as single dose after 0 to 168 hrs by scintillation counting method; assay type: ADME, organism-based; parameters: dose 1 mg/kg, route intravenous; conditions: in vivo; how it was run: as §3
[17] = system: Rattus norvegicus; assay: Total drug excretion in F344 rat at 1 mg/kg, po administered as single dose after 0 to 168 hrs by scintillation counting method; assay type: ADME, organism-based; parameters: dose 1 mg/kg, route oral; conditions: in vivo
How it was run: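 Fasted F344 rats (n = 4) received [14C]-labelled drug at 1 mg/kg (41.9 µCi/kg), iv via tail vein or oral. They were housed in metabolic cages. Urine and feces were collected to 168 h, and expired CO2 was trapped in 2-aminoethanol/2-methoxyethanol to 48 h. Radioactivity was counted by liquid scintillation, feces after homogenization. Results are % of dose.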

[18] = Drug excretion in bile duct cannulated F344 rat bile at 1 mg/kg, po administered as single dose after 0 to 48 hrs by scintillation counting method; assay type: ADME, organism-based; parameters: dose 1 mg/kg, route oral; conditions: in vivo
How it was run: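 Common bile duct was cannulated under diethyl ether in fasted F344 rats. After recovery, [14C]-labelled drug (1 mg/kg, 41.9 µCi/kg) was given iv via tail vein or by oral gavage (n = 4). Rats were held in Bollman cages and bile was collected at 4°C over 0–48 h intervals. Bile was counted by liquid scintillation; % of dose.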

[19] = system: Ileum; assay: Drug distribution in F344 rat ileum at 1 mg/kg, po administered as single dose after 1 hr by scintillation counting method; assay type: ADME, organism-based; parameters: dose 1 mg/kg, route oral; conditions: in vivo
How it was run: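 [14C]-labelled drug (1 mg/kg, 42.4 µCi/kg) was given orally to fasted F344 rats (148–168 g, n = 3). Contents of stomach, duodenum+jejunum, ileum and cecum were washed out with water at 0.5–8 h, homogenized, solubilized and counted by liquid scintillation. Results are % of dose, mean ± S.D.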

[20] = system: Plasma; assay: Drug metabolism in po dosed F344 rat plasma by LC-MS/MS method; assay type: ADME, organism-based; conditions: in vivo
[21] = Drug excretion in cynomolgus monkey urine at 3 mg/kg, po administered as single dose after 0 to 336 hrs by scintillation counting method; assay type: ADME, organism-based, Macaca fascicularis; parameters: dose 3 mg/kg, route oral; conditions: in vivo
[22] = Drug excretion in cynomolgus monkey feces at 3 mg/kg, po administered as single dose after 0 to 336 hrs by scintillation counting method; assay type: ADME, organism-based, Macaca fascicularis; parameters: dose 3 mg/kg, route oral; conditions: in vivo
How it was run: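 Fasted cynomolgus monkeys (n = 4) received [14C]-labelled drug at 3 mg/kg, iv via saphenous vein (191 µCi/kg) or orally by stomach catheter (156.5 µCi/kg). Urine, feces and water cage-wash were collected to 336 h. Samples were counted by liquid scintillation; feces were homogenized in 4-fold water. Results are % of dose, mean ± S.D.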

[23] = system: Plasma; assay: Drug metabolism in po dosed monkey plasma by LC-MS/MS method; conditions: cynomolgus monkey, in vivo
[24] = Drug metabolism in po dosed monkey urine assessed as 1,4-dideoxy-1,4-imino-D-arabinitol formation by LC-MS/MS method; conditions: cynomolgus monkey, in vivo

- bioavailability [1]: 1.2%
- half-life [2]: 21.4 h
- Cmax [3]: 5.23 ng/mL
- Tmax [4]: 1.75 h
- AUC(0-inf) [5]: 74500 ng·h/mL
- clearance [6]: 2.67 mL/min/kg
- Tmax [7]: 1.75 h
- Tmax [8]: 0.375 h
- AUC(0-t) [9]: 74300 ng·h/mL
- AUC(0-inf) [10]: 4930 ng·h/mL
- AUC(0-t) [11]: 186 ng·h/mL
- AUC(0-t) [12]: 1050 ng·h/mL
- AUC(0-t) [13]: 42.1 ng·h/mL
- half-life [14]: 2.69 h
SMILES: C[C@H]1O[C@@H](O[C@H]2[C@H](O)[C@@H](O)[C@@H](O[C@H]3[C@H](O)CN[C@@H]3CO)O[C@@H]2CO)[C@H](O)[C@@H](O)[C@@H]1O

- Drug excretion [15]: 0.82%
- Drug excretion [16]: 17.82%
- Drug excretion [17]: 97.94%
- Drug excretion [18]: 0.59%
- Drug uptake [19]: 67.7%
- Drug metabolism [20]: metabolite_not_detected
- Drug excretion [21]: 5.67%
- Drug excretion [22]: 88.13%
- Drug metabolism [23]: metabolite_not_detected
- Drug metabolism [24]: metabolite_detected
SMILES: C[C@H]1O[C@@H](O[C@H]2[C@H](O)[C@@H](O)[C@@H](O[14C@H]3[14C@H](O)[14CH2]N[14C@@H]3[14CH2]O)O[C@@H]2CO)[C@H](O)[C@@H](O)[C@@H]1O

Reference: ChEMBL document CHEMBL3526127, “Absorption, elimination, and metabolism of CS-1036, a novel α-amylase inhibitor in rats and monkeys, and the relationship between gastrointestinal distribution and suppression of glucose absorption” (Drug Metab Dispos, 2013)
